Activity calls are given as the source filed them. The calls are words filed in the database; no cut-off is given here.
What was measured:
[1] = target: Cannabinoid receptor 2 (Homo sapiens) (UniProt P34972); assay: Antagonist activity at CB2 receptor expressed in Neuro 2A cells assessed as blockade of Hu210-mediated increase in number of neurite outgrowth at 10 uM after 16 hrs; assay type: functional, cell-based
How it was run: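 Neuro 2A cells transfected with Flag-tagged CB1 or CB2 were exposed 16 h in 0.1% FBS medium to 100 nM Hu-210 with or without 10 μM peptide. The percentage of cells extending neurites was scored and normalized to untreated cells (100%). Mean ± SE of triplicate experiments.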

[2] = target: T1, Type-1 angiotensin II receptor (Homo sapiens) (UniProt P30556); assay: Antagonist activity at AT1 angiotensin receptor expressed in HEK293 cells assessed as blockade of secreted alkaline phosphatase activity at 1 uM after 6 hrs relative to control; assay type: functional, cell-based
T1 sequence (whole entry): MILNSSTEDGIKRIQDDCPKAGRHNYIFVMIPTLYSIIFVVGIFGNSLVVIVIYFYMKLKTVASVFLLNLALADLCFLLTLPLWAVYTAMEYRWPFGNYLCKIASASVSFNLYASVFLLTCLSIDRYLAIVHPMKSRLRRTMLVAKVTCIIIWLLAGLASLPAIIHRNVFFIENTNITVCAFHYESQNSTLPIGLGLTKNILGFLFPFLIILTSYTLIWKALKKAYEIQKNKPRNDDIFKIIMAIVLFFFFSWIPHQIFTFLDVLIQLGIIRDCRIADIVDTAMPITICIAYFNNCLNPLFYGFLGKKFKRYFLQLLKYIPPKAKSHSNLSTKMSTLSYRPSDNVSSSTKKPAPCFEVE
How it was run: (§1)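 HEK-293 cells transiently co-transfected with pCRE-SeAP and a Flag-tagged receptor, 30,000 cells/well on poly-L-lysine. They were serum-starved 16–18 h, then exposed 6 h in serum-free medium to 10 μM forskolin (omitted for β2) plus the receptor agonist (100 nM), with or without peptide (1 μM). Heat-treated supernatant SeAP was read by CSPD chemiluminescence. Mean ± SEM, n = 6.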

[3] = target: Cannabinoid receptor 2 (Homo sapiens) (UniProt P34972); assay: Antagonist activity at CB2 receptor expressed in SKNSH cells at 100 nM by ELISA relative to control; assay type: functional, cell-based; parameters: scale not given: the % may be the effect or the level left
[4] = target: Mu-type opioid receptor (Homo sapiens) (UniProt P35372); assay: Antagonist activity at mu opioid receptor expressed in SKNSH cells at 100 nM by ELISA relative to control; assay type: functional, cell-based; parameters: scale not given: the % may be the effect or the level left
Sequence of Mu-type opioid receptor (Homo sapiens) (P35372 whole entry): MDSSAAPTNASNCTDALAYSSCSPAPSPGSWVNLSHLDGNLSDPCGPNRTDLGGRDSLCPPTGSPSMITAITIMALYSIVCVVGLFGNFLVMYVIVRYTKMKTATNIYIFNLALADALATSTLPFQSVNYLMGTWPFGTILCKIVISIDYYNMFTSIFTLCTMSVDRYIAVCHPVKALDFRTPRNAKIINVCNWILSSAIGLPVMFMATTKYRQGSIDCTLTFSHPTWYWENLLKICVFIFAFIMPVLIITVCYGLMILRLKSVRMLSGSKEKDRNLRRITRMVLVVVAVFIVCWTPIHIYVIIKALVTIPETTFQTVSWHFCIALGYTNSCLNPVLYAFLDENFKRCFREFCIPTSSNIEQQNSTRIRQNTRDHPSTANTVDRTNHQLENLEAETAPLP

[5] = target: T2, B2 bradykinin receptor (Homo sapiens) (UniProt P30411); assay: Antagonist activity at B2 bradykinin receptor expressed in SKNSH cells at 100 nM by ELISA; assay type: functional, cell-based; parameters: scale not given: the % may be the effect or the level left
T2 sequence (whole entry): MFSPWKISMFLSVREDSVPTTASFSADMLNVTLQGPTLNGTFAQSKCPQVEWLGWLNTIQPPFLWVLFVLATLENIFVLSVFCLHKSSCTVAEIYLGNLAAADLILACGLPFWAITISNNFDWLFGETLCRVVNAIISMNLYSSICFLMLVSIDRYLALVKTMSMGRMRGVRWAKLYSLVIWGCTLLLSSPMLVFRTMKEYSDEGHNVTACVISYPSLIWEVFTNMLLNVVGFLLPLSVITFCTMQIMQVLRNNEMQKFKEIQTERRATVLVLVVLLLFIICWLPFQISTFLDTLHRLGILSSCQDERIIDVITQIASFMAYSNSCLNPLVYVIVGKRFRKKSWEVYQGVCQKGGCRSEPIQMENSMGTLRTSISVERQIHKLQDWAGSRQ

[6] = target: T2, B2 bradykinin receptor (Homo sapiens); assay: Antagonist activity at B2 bradykinin receptor expressed in SKNSH cells assessed as blockade of bradykinin-induced increase in antibody recognition at 100 nM by ELISA; assay type: functional, cell-based; parameters: scale not given: the % may be the effect or the level left
[7] = target: Cannabinoid receptor 2 (Homo sapiens) (UniProt P34972); assay: Antagonist activity at CB2 receptor expressed in HEK293 cells assessed as blockade of Hu210-mediated decrease in secreted alkaline phosphatase activity at 1 uM after 6 hrs relative to control; assay type: functional, cell-based; how it was run: as §1
[8] = target: T3, Type-2 angiotensin II receptor (Homo sapiens) (UniProt P50052); assay: Antagonist activity at AT2 angiotensin receptor expressed in SKNSH cells at 100 nM by ELISA; assay type: functional, cell-based; parameters: scale not given: the % may be the effect or the level left
T3 sequence (whole entry): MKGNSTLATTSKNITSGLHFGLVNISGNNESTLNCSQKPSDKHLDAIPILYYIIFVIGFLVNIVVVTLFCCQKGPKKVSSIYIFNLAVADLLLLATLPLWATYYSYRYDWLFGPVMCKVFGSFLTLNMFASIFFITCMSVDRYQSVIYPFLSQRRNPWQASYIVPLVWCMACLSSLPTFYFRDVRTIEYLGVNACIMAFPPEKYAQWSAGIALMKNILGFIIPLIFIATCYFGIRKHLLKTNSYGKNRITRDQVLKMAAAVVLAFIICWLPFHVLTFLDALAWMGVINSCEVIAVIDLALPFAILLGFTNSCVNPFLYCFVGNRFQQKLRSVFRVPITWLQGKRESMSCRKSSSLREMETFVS

[9] = target: Cannabinoid receptor 1 (Homo sapiens) (UniProt P21554); assay: Antagonist activity at CB1 receptor expressed in SKNSH cells at 100 nM by ELISA relative to control; assay type: functional, cell-based; parameters: scale not given: the % may be the effect or the level left
Sequence of Cannabinoid receptor 1 (Homo sapiens) (P21554 whole entry): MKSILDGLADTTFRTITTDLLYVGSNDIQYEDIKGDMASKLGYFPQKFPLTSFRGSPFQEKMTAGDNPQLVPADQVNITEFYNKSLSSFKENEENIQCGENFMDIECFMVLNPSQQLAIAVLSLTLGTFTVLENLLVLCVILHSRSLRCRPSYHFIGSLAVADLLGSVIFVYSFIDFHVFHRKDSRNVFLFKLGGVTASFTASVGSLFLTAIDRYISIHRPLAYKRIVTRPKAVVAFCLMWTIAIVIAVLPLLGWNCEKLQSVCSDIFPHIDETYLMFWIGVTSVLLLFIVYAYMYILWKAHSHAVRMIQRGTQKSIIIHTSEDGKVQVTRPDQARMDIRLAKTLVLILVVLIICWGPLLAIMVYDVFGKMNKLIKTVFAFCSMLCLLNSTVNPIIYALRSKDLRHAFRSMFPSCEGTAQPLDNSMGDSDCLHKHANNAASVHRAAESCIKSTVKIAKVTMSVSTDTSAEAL

[10] = target: Cannabinoid receptor 1 (Homo sapiens) (UniProt P21554); assay: Antagonist activity at CB1 receptor expressed in SKNSH cells assessed as blockade of Hu210-induced increase in antibody recognition at 100 nM by ELISA relative to control; assay type: functional, cell-based; parameters: scale not given: the % may be the effect or the level left
[11] = target: T4, Cannabinoid receptor 2 (Rattus norvegicus) (UniProt Q9QZN9); assay: Antagonist activity at Long-Evans rat spleen CB2 receptor assessed as blockade of Hu210-mediated decrease in adenylate cyclase activity; assay type: functional, tissue-based
T4 sequence (whole entry): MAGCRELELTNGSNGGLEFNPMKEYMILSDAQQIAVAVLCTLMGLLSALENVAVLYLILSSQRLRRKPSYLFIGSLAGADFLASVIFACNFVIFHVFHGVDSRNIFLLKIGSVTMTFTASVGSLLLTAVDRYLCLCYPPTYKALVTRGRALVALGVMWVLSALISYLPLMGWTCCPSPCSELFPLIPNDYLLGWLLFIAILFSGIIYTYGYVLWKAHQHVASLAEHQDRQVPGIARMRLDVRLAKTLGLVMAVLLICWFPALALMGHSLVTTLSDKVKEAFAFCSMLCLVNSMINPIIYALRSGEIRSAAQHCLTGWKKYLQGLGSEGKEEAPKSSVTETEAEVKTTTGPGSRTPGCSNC
How it was run: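 Membranes (10 μg) came from striatum (CB1) or spleen (CB2). They were tested in GTPγS-binding or adenylyl cyclase assays with Hu-210 and test ligand (0–1 μM), or with Hu-210 curves with or without 10 μM peptide; a 1 μM single-point combination was also used. Mean ± SE of triplicates.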

[12] = target: Cannabinoid receptor 2 (Homo sapiens) (UniProt P34972); assay: Antagonist activity at CB2 receptor expressed in HEK293 cells assessed as blockade of secreted alkaline phosphatase activity at 1 uM after 6 hrs relative to control; assay type: functional, cell-based
How it was run: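 HEK-293 cells transfected with 5 μg pCRE-SeAP plus 1 μg Flag-tagged CB₁ or CB₂ receptor, 30,000 cells/well, serum-starved 16–18 h. Stimulated 6 h in serum-free medium with 10 μM forskolin and 100 nM agonist, without or with 1 μM test peptide. Supernatant diluted in pH 7.2 buffer, heated 65°C 20 min, then CSPD chemiluminescence read. Mean ± SEM, n = 6.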

Sequence of Cannabinoid receptor 2 (Homo sapiens) (P34972 whole entry): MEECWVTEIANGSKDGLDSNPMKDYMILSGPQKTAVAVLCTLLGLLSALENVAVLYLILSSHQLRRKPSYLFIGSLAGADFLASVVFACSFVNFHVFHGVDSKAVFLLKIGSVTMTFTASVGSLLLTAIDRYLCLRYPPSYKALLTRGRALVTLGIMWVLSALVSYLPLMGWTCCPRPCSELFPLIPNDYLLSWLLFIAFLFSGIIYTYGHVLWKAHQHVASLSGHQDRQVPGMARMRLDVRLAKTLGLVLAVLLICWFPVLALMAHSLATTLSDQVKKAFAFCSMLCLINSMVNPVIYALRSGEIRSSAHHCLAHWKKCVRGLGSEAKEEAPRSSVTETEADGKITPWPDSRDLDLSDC

- Activity [1]: inactive
- Activity [2]: 0.98
- Activity [3]: 103%
- Activity [4]: 106%
- Activity [5]: 103%
- Activity [6]: 149%
- Activity [7]: 0.85
- Activity [8]: 100%
- Activity [9]: 72%
- Activity [10]: 102%
- Activity [11]: inactive
- Activity [12]: 0.94
SMILES: CC(C)C[C@H](NC(=O)[C@H](Cc1ccccc1)NC(=O)[C@H](CCCCN)NC(=O)[C@H](Cc1ccccc1)NC(=O)[C@H](CC(N)=O)NC(=O)[C@@H](NC(=O)[C@@H]1CCCN1)C(C)C)C(=O)N[C@@H](CO)C(=O)N[C@@H](Cc1cnc[nH]1)C(=O)O [HEMOPRESSIN]
